From ChEMBL document CHEMBL1123247, “Nucleoside conjugates. 7. Synthesis and antitumor activity of 1-beta-D-arabinofuranosylcytosine conjugates of ether lipids” (J Med Chem, 1986)

Tests used:
L1210 [1] = test: Antitumor activity was determined against the ip implanted L1210 leukemia in mice by percent median survival rate (treated/control) at 300 mg/kg (treatment of 1qd schedule) dosage; 20.5/6.5; type: functional, Mus musculus; conditions: route intraperitoneal
Summary of the method: (§1)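 DBA/2J mice, 23-28 g, in groups of 6, were inoculated ip with 1×10^6 L1210 cells on day 0. Dosing was ip starting 24 h later on the stated daily schedules. Conjugates were given as sonicated solutions and reference prodrugs as suspensions in 0.9% NaCl with 0.5% Tween-80. Mice were observed daily until death or 45 days. Median survival T/C was calculated from survivors per NCI protocols.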

L1210 [2] = test: Antitumor activity against the ic implanted L1210 lymphoid leukemia in mice expressed as optimal dose (1 qd treatment schedule) required to produce greatest increase in life span was determined; type: functional, Mus musculus
Summary of the method: (§2)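 DBA/2J mice, groups of 6 (26-32 g), got 1 × 10^5 L1210 cells ic on day 0. Dosing was ip starting 24 h later, as a sonicated solution or suspension in 0.9% NaCl with 0.5% Tween-80, over a wide dose range. Mice were followed daily until death. Median survival T/C was taken from survivors per NCI protocols, and ILS = (T/C − 1) × 100. Active range means doses giving ILS ≥25%; optimal dose means greatest ILS.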

L1210 [3] = test: Antitumor activity was determined against the ic implanted L1210 lymphoid leukemia in mice by change in […] at 133 mg/kg (1,5,9qd treatment schedule) dosage; type: functional, Mus musculus
Summary of the method: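 DBA/2J mice, 6 per group (wt 26-32 g), inoculated ic with 1×10^5 L1210 cells on day 0. Dosing ip began 24 h after inoculation, with a sonicated solution or suspension in 0.9% NaCl containing 0.5% Tween-80, given over a range of doses. Animals were followed daily until death. Body weight change, median survival T/C, and %ILS = (T/C − 1) × 100 were computed from survivors per NCI protocols.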

L1210 [4] = test: Antitumor activity was determined against the ip implanted L1210 leukemia in mice by percent median survival rate (treated/control) at 40 mg/kg (treatment of 1-5qd schedule) dosage; 30.0/8.0; type: functional, Mus musculus; conditions: route intraperitoneal; summary of the method: as §1
L1210 [5] = test: Antitumor activity was determined against the ip implanted L1210 leukemia in mice by 45-day survivors in mice at 40 mg/kg (treatment of 1-5qd schedule) dosage; type: functional, Mus musculus; conditions: route intraperitoneal
Summary of the method: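 DBA/2J mice in groups of 6 (wt 23-28 g) were inoculated ip with 1×10^6 L1210 cells on day 0. Dosing was ip from 24 h, in 0.9% NaCl with 0.5% Tween-80 (conjugates sonicated), across a range of doses. Mice were observed daily until death or 45 days. Median T/C was computed from survivors per NCI protocols, and ILS = (T/C − 1)×100.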

L1210 [6] = test: Antitumor activity was determined against the ic implanted L1210 lymphoid leukemia in mice by range in survival days at 133 mg/kg (1,5,9qd treatment schedule) dosage; Range is 15-22; type: functional, Mus musculus
L1210 [7] = test: Antitumor activity was determined against the ic implanted L1210 lymphoid leukemia in mice by range in survival days at 300 mg/kg (1 qd treatment schedule) dosage; Range is 19-23; type: functional, Mus musculus
P388 [8] = test: Antitumor activity was determined against the ip implanted P388 leukemia in mice by percent median survival rate (treated/control) at 60 mg/kg (1-5qd treatment schedule) dosage; >45.0/11.0; type: functional, Mus musculus; conditions: route intraperitoneal
P388 [9] = test: Antitumor activity was determined against the ip implanted P388 leukemia in mice by percent median survival rate (treated/control) at 60 mg/kg (treatment of 1-5qd schedule) dosage; >45.0/11.0; type: functional, Mus musculus; conditions: route intraperitoneal
P388 [10] = test: Antitumor activity against ip implanted P388 leukemia in mice expressed as active dose range (1-5qd treatment schedule) required to produce increase in life span by >25% was determined; Range is 40-60; type: functional, Mus musculus
Summary of the method: (§3)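 P388 leukemia: 1 × 10^6 cells were given ip on day 0 to DBA/2J mice, groups of 6 (23-33 g). Treatment was ip from 24 h after inoculation, vehicle 0.9% NaCl with 0.5% Tween-80. Mice were observed daily until death or 45 days. Median survival T/C was calculated from survivors per NCI protocols, and ILS = (T/C − 1) × 100. Active range means doses giving ILS ≥25%; optimal dose means greatest ILS.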

L1210 [11] = test: Antitumor activity against the ic implanted L1210 lymphoid leukemia in mice expressed as optimal dose (1 qd treatment schedule) required to produce greatest increase in life span was determined
P388 [12] = test: Antitumor activity was determined against the ip implanted P388 leukemia in mice by change in […] at 60 mg/kg (treatment of 1-5qd schedule) dosage; type: functional, Mus musculus; conditions: route intraperitoneal
Summary of the method: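 P388 leukemia, 1×10^6 cells implanted ip on day 0 into DBA/2J mice, groups of 6 (wt 23-33 g). Dosing ip started 24 h post-inoculation, vehicle 0.9% NaCl containing 0.5% Tween-80. Animals were observed daily until death or 45 days. Outputs were weight change, median survival T/C from survivors per NCI protocols, and %ILS = (T/C − 1) × 100.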

L1210 [13] = test: Antitumor activity against ic implanted L1210 lymphoid leukemia in mice expressed as active dose range (1-5qd treatment schedule) required to produce increase in life span by >25% was determined; Range is 40-100; type: functional, Mus musculus; summary of the method: as §2
L1210 [14] = test: Antitumor activity was determined against the ip implanted L1210 leukemia in mice by change in […] at 100 mg/kg (treatment of 1-5qd schedule) dosage; type: functional, Mus musculus; conditions: route intraperitoneal
Summary of the method: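 DBA/2J mice, 6 per group (wt 23-28 g), inoculated ip with 1×10^6 L1210 cells on day 0. Treatment was given ip in 0.9% NaCl with 0.5% Tween-80, starting 24 h later. Weight change was taken on day 8. Mice were observed daily until death or 45 days. Median survival T/C and %ILS = (T/C − 1) × 100 came from survivors per NCI protocols, and 45-day survivors were counted.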

P388 [15] = test: Antitumor activity against ip implanted P388 leukemia in mice expressed as active dose range (1-5qd treatment schedule) required to produce increase in life span by >25% was determined; Range is 20-200; type: functional, Mus musculus; summary of the method: as §3
L1210 [16] = test: Antitumor activity was determined against the ip implanted L1210 leukemia in mice by range in survival days at 200 mg/kg (treatment of 1-5qd schedule) dosage; Range is 15-17; type: functional, Mus musculus; conditions: route intraperitoneal; summary of the method: as §1
AMML = test: Compound was tested for the inhibition of AMML (acute myelomonocytic leukemia); type: functional, cell-based; conditions: Homo sapiens
Summary of the method: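 Human leukemia and solid tumor cells in culture were exposed to compound for 48 h. Viability was scored by trypan blue dye exclusion. IC50 (50% inhibition) was estimated from response curves of three separate experiments.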

P388 [17] = test: Antitumor activity was determined against the ip implanted P388 leukemia in mice by range in survival days at 500 mg/kg (treatment of 1qd schedule) dosage; Range is 14-15; type: functional, Mus musculus; conditions: route intraperitoneal
P388 [18] = test: Antitumor activity was determined against the ip implanted P388 leukemia in mice by range in survival days at 200 mg/kg (treatment of 1-5qd schedule) dosage; Range is 22-24; type: functional, Mus musculus; conditions: route intraperitoneal

In the case of `CCCCCCCCCCCCCCCC(=O)OC[C@H](COP(=O)(O)OP(=O)(O)OC[C@H]1O[C@@H](n2ccc(N)nc2=O)[C@@H](O)[C@@H]1O)OC(=O)CCCCCCCCCCCCCCC`, the median survival time (L1210 [1]) is reported as 20.5 days, the Optimal dose (L1210 [2]) is reported as 300 mg and the Weight change (L1210 [3]) is reported as -1.11 g mouse-1. It also gave a median survival time (L1210 [4]) of 30 days, a Survivors (L1210 [5]) of 1 and a Range (L1210 [6]) of 15. The Range (L1210 [7]) was 19 and the T/C (P388 [8]) was over 45%.

Work on `CCCCCCCCCCCCCCCCOCC(COP(=O)(O)OP(=O)(O)OC[C@H]1O[C@@H](n2ccc(N)nc2=O)[C@@H](O)[C@@H]1O)OC(=O)CCCCCCCCCCCCCCC` (mixture of isomers) yielded a T/C (P388 [9]) of over 45%, an Active dose range (P388 [10]) of 40 mg/kg/day and an Optimal dose (L1210 [11]) of 500 mg. For the same compound, the Weight change (P388 [12]) was -3.3 g mouse-1 and the Active dose range (L1210 [13]) was 40 mg/kg/day.

With `CCCCCCCCCCCCCCCCCCOCC(COP(=O)(O)OP(=O)(O)OC[C@H]1O[C@@H](n2ccc(N)nc2=O)[C@@H](O)[C@@H]1O)OC(=O)CCCCCCCCCCCCCCC` (mixture of isomers) the Weight change (L1210 [14]) was -0.95 g mouse-1.

In the case of `Nc1ccn([C@@H]2O[C@H](CO)[C@@H](O)[C@@H]2O)c(=O)n1` [CYTARABINE], the Active dose range (P388 [15]) is reported as 20 mg/kg/day, the Range (L1210 [16]) is reported as 15 and the IC50 (AMML) is reported as 2.3 µM. The Range (P388 [17]) was 14 and the Range (P388 [18]) was 22.
